SENP1 FRET inh: SENP1 (human) catalytic domain inhibition; recombinant SENP1 catalytic domain, CyPet-SUMO1-YPet FRET cleavage; 360,000 tested, 0.21% active; inhibition, % at 10 µM; Q9P0U3;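 active = inhibition at least 30% at 10 µM, raw YFP signal under a set limit, fluorescence ratio 0.5 to 1.5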;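 also: 0% = enzyme with DMSO and 100% = no enzyme wells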
Target sequence (Q9P0U3 419-644 limits assumed): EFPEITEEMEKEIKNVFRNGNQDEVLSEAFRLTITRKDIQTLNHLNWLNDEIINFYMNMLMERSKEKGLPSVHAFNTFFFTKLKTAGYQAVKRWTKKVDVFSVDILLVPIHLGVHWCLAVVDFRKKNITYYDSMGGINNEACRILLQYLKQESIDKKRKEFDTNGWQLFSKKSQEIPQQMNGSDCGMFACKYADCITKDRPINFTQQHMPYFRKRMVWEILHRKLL
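Assay system – human recombinant His6-tagged SENP1 catalytic domain enzyme · Input – SENP1 enzyme, 20 pM final · Buffer or medium – Tris pH 8 buffer plus EDTA, NaCl, BME, BSA, NP40, catalase · Schedule – 50 min reaction at room temperature · Technique – FRET read of cyan and yellow fluorescence · Control set – no-enzyme wells low, DMSO-plus-enzyme wells high control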
ATG4B inhibitor: inhibitors of human ATG4B cysteine protease; Q9Y4P1; ATG4B cleavage of LC3-PLA2, NBD-HPC fluorescence, 1 h; inhibition, % at 8.33 µM; 340,000 tested, 0.51% active; AID 504462; in the data active = inhibition above about 40%
TPT1 inh: C. albicans TPT1 enzyme inhibition; recombinant caTPT1, FP RNA substrate dephosphorylation; inhibition, % at 5 µM; 300,000 tested, 0.81% active; AID 1962;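 active = inhibition above the mean of all tested compounds plus 3 SD, set per screening campaign, cut at about 24% in these data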;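 also: plate controls were DMSO alone for no effect and ferristatin control at 100 nM for full effect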
HNF4A DNA FP: change in binding of human HNF4 alpha to DNA; activity change, % at 10 µM; 360,000 tested, 0.3% active; AID 1224865; HNF4a-FITC DNA binding, fluorescence polarization, 1 h; in the data active = activity change above about 30%, passing the limit was not always enough
Rpn11 block: blocks the human proteasome subunit Rpn11. O00487. human 26S proteasome, Ub4-pepOG fluorescence polarization; 20S core pre-blocked with epoxomicin. AID 588493. 360,000 tested, 0.59% active. inhibition, % at 20 µM;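 active = inhibition at 20 µM, scaled to each plate's controls, above about 33%, limit read from the data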
CSN inh: CSN deneddylation inhibition; AID 651999; Q92905; inhibition, % at 12.5 µM; Purified CSN, SCF-Nedd8-OG deneddylation, fluorescence polarization; 360,000 tested, 0.38% active;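 active = pattern-corrected inhibition above about 35%, with an unprinted fluorescence ratio check between 0.5 and 1.5, limit read from the data, passing the limit was not always enough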;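 also: 0% = enzyme with substrate and 100% = substrate without enzyme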
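assay system = purified human Csn5 enzyme expressed in HEK293T cells | amount = 0.24 nM enzyme | buffer or medium = Tris/NaCl/DTT buffer, pH 7.5 | reagent = 10 nM SCFSkp2-Nedd8OG | compound = one concentration, 12.5 µM, 0.25% DMSO | times = 90 min reaction at room temperature | signal = FP | read-out basis = % inhibition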
caTPT1 confirm: TPT1 (C. albicans) inhibition, confirmation. shares compounds with TPT1 inh. 2,400 tested, 74% active. recombinant caTPT1, fluorescence polarization, RNase T1 coupled. AID 2149. inhibition, % at 5 µM;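 active = inhibition above the primary screen limit, the mean inhibition of all tested compounds plus 3 SD, cut at about 25% in these data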
RNase T1 inh: counter-screen for TPT1 inhibitors: inhibitors of Aspergillus oryzae RNase T1; 2,400 tested, 83% active; RNase T1 cleavage, fluorescence polarization, 1536-well; shares compounds with TPT1 inh; inhibition, % at 5 µM; AID 2153;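 active = inhibition above the solvent-only control well mean plus 3 SD, limit set per screening run, cut at about 23% in these data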;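 also: plate controls were DMSO wells with enzyme for no effect and wells without RNase T1 for full effect; inhibitors block cleavage so intact labeled substrate keeps polarization high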
Target sequence (P00651 whole entry, looked up): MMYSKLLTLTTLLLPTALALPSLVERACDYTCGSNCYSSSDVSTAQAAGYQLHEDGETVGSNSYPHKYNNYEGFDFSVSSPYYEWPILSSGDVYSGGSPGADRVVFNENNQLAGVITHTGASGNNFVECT
* marks the source's active call; other numbers are inactive results; / = no result shown. Rows were chosen to be rich in hits. Some 2% of all compounds tested hit in one or more screens of this group.

SMILES	SENP1 FRET inh	ATG4B inhibitor	TPT1 inh	HNF4A DNA FP	Rpn11 block	CSN inh	caTPT1 confirm	RNase T1 inh
COc1ccc(C)cc1S(=O)(=O)n1ccnc1C	3	-6	-3	2	10	5	/	/
CCCN(CCC)C(=O)c1cn(C)c2ccc(S(=O)(=O)N3CCCC3)cc2c1=O	2	4	2	2	0	2	/	/
CNc1cncc(-c2cccc(C(=O)NC3CC3)c2)n1	-4	/	/	-2	-1	-3	/	/
Cc1oc(-c2cccc(F)c2)nc1CN1CCCCC1CCn1cccn1 (stereo not given)	-9	0	0	1	8	1	/	/
CC1=NN(c2ccccc2)C(=O)C1C=Nc1ccc(N(C)C)cc1 (stereo not given)	-40	-5	42*	3	33	10	67*	77*
CCOCCCNCC(=O)Nc1ccc(S(=O)(=O)NC(C)CC)cc1 (stereo not given)	2	-2	118*	3	-2	1	10	12
Cc1ccc(C2CC(=O)N3CN(c4ccc(Br)cc4)CSC3=C2C#N)o1 (stereo not given)	-34	15	18	-11	45*	35*	/	/
CC(C)c1ccc(/C=C2\CC/C(=C\C=N\N(C)C)C2=O)cc1	6	0	80*	15	30	7	75*	82*
COc1ccccc1C(=O)NC(=O)COC(=O)C1CC2CCCC(C1)C2=O (stereo not given)	1	-1	/	0	-3	0	/	/
CCCN(Cc1nnc(-c2cccs2)o1)C(=O)c1cccc(S(=O)(=O)N2CCOCC2)c1	-1	-14	/	3	-3	-2	/	/
Cc1ccc(-c2ccc(/C=N/n3cnnc3)o2)cc1Cl	-1	-17	62*	5	-2	2	2	5
C=CCn1ccc(=NC=C(C#N)C#N)c2ccccc21	-38	-6	31*	13	36	-1	45*	57*
COc1cc(/C=C(\C#N)c2nc3ccccc3n2C)cc(OC)c1O	-24	-5	83*	3	/	18	101*	101*
O=C(O)/C(=C\C(=O)c1ccccc1)Nc1ccccc1	/	/	1	/	/	/	/	/
N#Cc1cc(C(=O)c2ccccc2O)cn(-c2nccs2)c1=O	-26	2	44*	8	/	19	42*	52*
CCCOc1cc(N(CC)CC)ccc1/C=C(/C#N)c1nc2ccc(C)cc2[nH]1	-19	-4	184*	103	/	8	193*	171*
COc1ccccc1C1C([N+](=O)[O-])=CC([N+](=O)[O-])=CN1C (stereo not given)	13	10	42*	-1	5	3	52*	61*
CN1CCN(C2CN(Cc3cn(Cc4cccc(C(F)(F)F)c4)nn3)S(=O)(=O)C2)CC1 (stereo not given)	-2	/	/	1	/	-3	/	/
O=C1/C(=C\c2cccc([N+](=O)[O-])c2O)SC(=S)N1Cc1ccccc1	6	47*	0	-2	-2	1	/	/
O=[N+]([O-])c1ccc(NC(=S)NCc2ccncc2)cc1	0	-5	3	5	0	2	/	/
COC(=O)c1sccc1NC(=O)c1ccc(OC)cc1	4	-21	63*	3	-5	3	4	5
C[C@@H]1CN([C@@H](C)CO)C(=O)c2cc(NS(=O)(=O)c3ccc(Cl)cc3)ccc2O[C@H]1CN(C)Cc1ccncc1	1	-19	/	3	-6	-2	/	/
CCOC(=O)C1=C(c2ccccc2)NC(=O)NC1c1cc(OC)c(OC)c(OC)c1 (stereo not given)	-1	-9	/	-3	8	3	/	/
COc1ccc(C2C=CC(=O)CC2)c(OC)c1 (stereo not given)	0	/	/	2	/	-1	/	/
COc1cccc(C(CNC(=O)C2CCN(C(=O)Nc3ccccc3)CC2)N(C)C)c1 (stereo not given)	-3	-7	/	-2	6	1	/	/
SMILES	SENP1 FRET inh	ATG4B inhibitor	TPT1 inh	HNF4A DNA FP	Rpn11 block	CSN inh	caTPT1 confirm	RNase T1 inh
O=C(O)c1ccccc1N/N=C/c1c(Sc2nnnn2-c2ccccc2)nc2ccccn2c1=O	71*	-10	68*	96*	/	97*	19	31*
COc1ccc(N2CCN(C(=O)CN(c3cccc(OC)c3)S(=O)(=O)c3ccccc3)CC2)cc1	-1	-3	-3	0	4	5	/	/
Cc1ccc(C(=O)C2=C(O)C(=O)N(c3ncccn3)C2c2ccc(F)cc2)o1 (stereo not given)	-6	7	2	0	-5	0	/	/
Oc1sc(C=Nc2ccccc2)c2ccccc12	-18	-14	119*	24	/	28	105*	104*
Nc1c(C(=O)Nc2ccc(S(=O)(=O)N3CCCC3)cc2)sc2nc3cc4c(cc3cc12)CCC4	46	6	39*	5	20	7	25*	34*
Cc1csc(SCC(=O)NC(=O)Cc2ccccc2)n1	2	2	1	1	3	-1	/	/
COc1cc2cc(/C=C/C(=O)c3ccco3)c(Cl)nc2cc1OC	3	-22	33*	16	/	23	47*	56*
Cc1ccc2nc(/C(C#N)=C/c3ccc(-c4cccc([N+](=O)[O-])c4)o3)[nH]c2c1	-26	10	76*	23	-34	45	65*	74*
S=C(NCc1ccccc1)NCc1ccc(CNC(=S)NCc2ccccc2)cc1	3	39	-2	-2	-3	-13	/	/
CN1CCC(N2CCN(C3CN(Cc4ccccc4)S(=O)(=O)C3)CC2)CC1 (stereo not given)	2	/	/	-1	-2	-3	/	/
CCOC(=O)c1c(NC(=O)CCS(=O)(=O)c2ccccc2)sc2c1CCN(C)C2	-57	-5	35*	21	8	18	21	28*
CNc1ccc(Br)cc(C(=O)/C=C/c2cccc(OC)c2)c1=O	-20	8	42*	-4	-5	21	61*	74*
CN1CCc2c(sc3c2C(=O)NC(c2ccc(-c4cccc(Cl)c4)o2)N3)C1 (stereo not given)	-41	-13	115*	71*	/	44*	111*	117*
COc1ccc(-c2nnc(SCc3ccccc3F)o2)cc1OC	4	4	1	2	-2	6	/	/
